Reference: ChEMBL document CHEMBL5653605, “Reduced VEGF production, angiogenesis, and vascular regrowth contribute to the antitumor properties of dual mTORC1/mTORC2 inhibitors” (Cancer Res, 2011)
The source made the active and inactive calls.

Columns and labels:
[1] = test system: Pancreatic islet cell carcinoma; test: Antivascular activity against pancreatic islet cell carcinoma in RIP-Tag2 mouse assessed as reduction in CD31-positive tumor blood vessels at 200 mg/kg, po qd administered via gavage and measured after 7 days by immunohistochemical staining based fluorescence microscopic analysis relative to control; format: functional; parameters: scale not given: the % may be the effect or the level left; conditions: time 7 day
In short: (§1)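 For 7 days, RIP-Tag2 mice, 9–10 weeks old, received 75 mg/kg gavage BID, 200 mg/kg gavage QD, or 20 mg/kg ip QD. Perfusion-fixed tumors cut at 60–80 µm and stained for CD31 and type IV collagen basement membrane. Vessel area density from fluorescence images with threshold 30–50; sprouts and empty basement membrane sleeves examined by confocal microscopy. 3–8 mice/group; ANOVA, Fisher PLSD.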

[2] = test system: Pancreatic islet cell carcinoma; test: Additive antitumor activity in pancreatic islet cell carcinoma in RIP-Tag2 mouse assessed as induction of apoptosis by measuring increase in activated caspase-3 level at 100 mg/kg, po qd administered via gavage for 4 days in presence of OXA-01 by immunohistochemistry analysis relative to control; format: functional; conditions: time 4 day
In short: (§2)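 Perfusion-fixed tumor sections (60–80 µm) stained for phospho-histone H3 (proliferation) or activated caspase-3 (apoptosis) and quantified from confocal images. 3–8 mice/group; ANOVA, Fisher PLSD.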

[3] = test system: Pancreatic islet cell carcinoma; test: Antivascular activity against pancreatic islet cell carcinoma in RIP-Tag2 mouse assessed as appearance of empty basement membrane sleeves at 200 mg/kg, po qd administered via gavage and measured after 7 days by immunohistochemical staining based fluorescence microscopic analysis; format: functional, organism-based; conditions: time 7.0 day; in short: as §1
[4] = test system: Pancreatic islet cell carcinoma; test: (§3) Antivascular activity in pancreatic islet cell carcinoma in RIP-Tag2 mouse assessed as reduction in intratumoral hemorrhage by measuring reduction in TER-119 immunoreactivity at 200 mg/kg, po qd administered via gavage and measured after 7 days by confocal microscopic analysis relative to control; format: functional; parameters: scale not given: the % may be the effect or the level left; conditions: time 7 day
In short: (§4)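 Regrowth design in 10-week-old RIP-Tag2 mice: OSI-930 200 mg/kg gavage QD for 7 days, then 4 days of vehicle, 75 mg/kg gavage BID, or 20 mg/kg ip QD; controls received vehicle for 11 days. Perfusion-fixed sections stained for CD31 for vessel density or for the erythrocyte marker TER-119, quantified by confocal microscopy. 3–8 mice/group; ANOVA, Fisher PLSD.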

[5] = test system: Pancreatic islet cell carcinoma; test: as §3, with “gavage for 7 days followed by cessation” for “gavage”, “4” for “7”; format: functional; parameters: scale not given: the % may be the effect or the level left; conditions: time 7 day; in short: as §4
[6] = test system: Pancreatic islet cell carcinoma; test: Antivascular activity against pancreatic islet cell carcinoma in RIP-Tag2 mouse assessed as reduction in vascular sprouts at 200 mg/kg, po qd administered via gavage and measured after 7 days by immunohistochemical staining based fluorescence microscopic analysis relative to control; format: functional; parameters: scale not given: the % may be the effect or the level left; conditions: time 7 day; in short: as §1
[7] = biological target: Vascular endothelial growth factor receptor 2 (Homo sapiens, UniProt P35968)
[8] = test system: Pancreatic islet cell carcinoma; test: Additive antitumor activity in pancreatic islet cell carcinoma in RIP-Tag2 mouse assessed as reduction in proliferation by measuring reduction in phospho-histone H3 level at 100 mg/kg, po qd administered via gavage for 4 days in presence of OXA-01 by immunohistochemistry analysis; format: functional, organism-based; conditions: time 4.0 day; in short: as §2
[9] = test system: Pancreatic islet cell carcinoma; test: Antitumor activity in pancreatic islet cell carcinoma in RIP-Tag2 mouse assessed as induction of apoptosis by measuring increase in activated caspase-3 level at 100 mg/kg, po qd administered via gavage for 4 days in presence of rapamycin by immunohistochemistry analysis; format: functional, organism-based; conditions: time 4.0 day; in short: as §2
Mus musculus [10] = test: In vivo inhibition of 4E-BP1 phosphorylation at Ser37/46 residues in nu/nu CD-1 mouse xenografted with human GEO cells at 20 mg/kg administered for 12 days and measured 2 to 24 hrs post last dose by Western blot analysis; format: functional, organism-based; conditions: time 290-312 hrs
In short: (§5)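 GEO s.c. xenografts in nu/nu CD-1 mice; 20 mg/kg for 12 days; tumors snap-frozen at 2, 8, 24 h, lysed in Triton X-100/HEPES pH 7.4 buffer with phosphatase inhibitors; phospho and total 4E-BP1 (37/46) or S6 (235/236) by Western blot; n=2.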

Mus musculus [11] = test: In vivo inhibition of S6K phosphorylation in RIP-Tag2 mouse with pancreatic islet cell carcinoma 20 mg/kg, ip qd measured after 7 days by immunohistochemistry analysis; format: functional, organism-based; conditions: time 7.0 day
In short: (§6)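 RIP-Tag2 mice, 9–10 weeks old, given 20 mg/kg QD ip for 7 days; perfusion-fixed, 60–80 µm tumor sections immunostained for phospho-4E-BP1, phospho-Akt or phospho-S6K together with CD31; fluorescence/confocal imaging; 3–8 mice per group.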

OVCAR-3 [12] = test: (§7) Inhibition of S6K phosphorylation at 235/236 residues in serum deprived/insulin stimulated human OVCAR-3 cells harboring PTEN and wild type PI3K at 0.001 to 10 uM preincubated for 2 hrs followed by insulin stimulation and measured immediately by Western blot analysis; format: cell-based; conditions: dose 0.001-10 µM
Mus musculus [13] = test: In vivo inhibition of 4E-BP1 phosphorylation in RIP-Tag2 mouse with pancreatic islet cell carcinoma 20 mg/kg, ip qd measured after 7 days by immunohistochemistry; format: functional, organism-based; conditions: time 7.0 day; in short: as §6
[14] = test system: Pancreatic islet cell carcinoma; test: Antitumor activity against pancreatic islet cell carcinoma in RIP-Tag2 mouse assessed as reduction in VEGF production by measuring reduction in fluorescence in entire tumor at 20 mg/kg, ip qd measured after 7 days by immunohistochemical staining based confocal microscopic analysis relative to control; format: functional; parameters: scale not given: the % may be the effect or the level left; conditions: time 7 day
In short: (§8)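 Treatment began in RIP-Tag2 mice at 9–10 weeks: 75 mg/kg gavage BID for 1, 4 or 7 days, or 20 mg/kg ip QD for 7 days; vehicle Labrifil or water. Tissue fixed by vascular perfusion and 60–80 µm sections stained for VEGF with CD31. VEGF fluorescence intensity measured over whole tumor, tumor cells, or tumor vessels. 3–8 mice/group; ANOVA, Fisher PLSD.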

[15] = test system: Pancreatic islet cell carcinoma; test: Antivascular activity in pancreatic islet cell carcinoma in RIP-Tag2 mouse assessed as reduction in intratumoral hemorrhage by measuring reduction in TER-119 immunoreactivity at 20 mg/kg, ip qd pretreated with OSI-930 for 7 days at 200 mg/kg, po followed by compound administration and measured after 4 days by confocal microscopic analysis relative to control; format: functional; parameters: scale not given: the % may be the effect or the level left; conditions: time 4 day; in short: as §4
[16] = test system: Pancreatic islet cell carcinoma; test: (§9) Antitumor activity against pancreatic islet cell carcinoma in RIP-Tag2 mouse assessed as reduction in VEGF production by measuring reduction in tumor cell associated fluorescence intensity at 20 mg/kg, ip qd measured after 7 days by immunohistochemical staining based confocal microscopic analysis relative to control; format: functional; parameters: scale not given: the % may be the effect or the level left; conditions: time 7 day; in short: as §8
[17] = biological target: RAC-alpha serine/threonine-protein kinase (Homo sapiens) (UniProt P31749); test: Inhibition of AKT phosphorylation at Ser 473 site in serum deprived/insulin stimulated human OVCAR-3 cells harboring PTEN and wild type PI3K at 0.001 to 10 uM preincubated for 2 hrs followed by insulin stimulation and measured immediately by Western blot analysis; format: cell-based; conditions: dose 0.001-10 µM
[18] = test system: Pancreatic islet cell carcinoma; test: Antivascular activity against pancreatic islet cell carcinoma in RIP-Tag2 mouse assessed as reduction in vascular sprouts at 20 mg/kg, ip qd measured after 7 days by immunohistochemical staining based fluorescence microscopic analysis relative to control; format: functional; parameters: scale not given: the % may be the effect or the level left; conditions: time 7 day; in short: as §1
[19] = test system: Pancreatic islet cell carcinoma; test: Antivascular activity against pancreatic islet cell carcinoma in RIP-Tag2 mouse assessed as appearance of empty basement membrane sleeves at 20 mg/kg, ip qd measured after 7 days by immunohistochemical staining based confocal microscopic analysis; format: functional, organism-based; conditions: time 7.0 day; in short: as §1
Mus musculus [20] = test: In vivo inhibition of AKT phosphorylation in RIP-Tag2 mouse with pancreatic islet cell carcinoma 20 mg/kg, ip qd measured after 7 days by immunohistochemistry; format: functional, organism-based; conditions: time 7.0 day; in short: as §6
[21] = test system: Pancreatic islet cell carcinoma; test: Antivascular activity in pancreatic islet cell carcinoma in RIP-Tag2 mouse assessed as suppression of tumor regrowth by measuring reduction in vessel density at 20 mg/kg, ip qd pretreated with OSI-930 for 7 days at 200 mg/kg, po followed by compound administration and measured after 4 days (reference value: 18%); format: functional; parameters: scale not given: the % may be the effect or the level left; conditions: time 4 day; in short: as §4
[22] = test system: Pancreatic islet cell carcinoma; test: Antivascular activity against pancreatic islet cell carcinoma in RIP-Tag2 mouse assessed as reduction in CD31-positive tumor blood vessels at 20 mg/kg, ip qd measured after 7 days by immunohistochemical staining based fluorescence microscopic analysis; format: functional, organism-based; conditions: time 7.0 day; in short: as §1
[23] = test system: Pancreatic islet cell carcinoma; test: Antitumor activity in pancreatic islet cell carcinoma in RIP-Tag2 mouse assessed as induction of apoptosis by measuring increase in activated caspase-3 level at 20 mg/kg, ip qd […] for 4 days in presence of OSI-930 by immunohistochemistry analysis; format: functional, organism-based; conditions: time 4.0 day; in short: as §2
Mus musculus [24] = test: In vivo inhibition of S6 phosphorylation at 235/236 residues in nu/nu CD-1 mouse xenografted with human GEO cells at 20 mg/kg administered for 12 days and measured 2 to 24 hrs post last dose by Western blot analysis; format: functional, organism-based; conditions: time 290-312 hrs; in short: as §5
[25] = test system: Pancreatic islet cell carcinoma; test: Antitumor activity against pancreatic islet cell carcinoma in RIP-Tag2 mouse assessed as reduction in VEGF-B expression at 20 mg/kg, ip qd measured after 7 days by immunoprecipitation based densitometric analysis; format: functional, organism-based; conditions: time 7.0 day
In short: (§10)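 VEGF in tumor lysates from treated RIP-Tag2 mice (9–10 weeks old at start; 75 mg/kg gavage BID or 20 mg/kg ip QD) measured with mouse angiogenesis antibody arrays, read as pixel density. 3–8 mice/group, SEM; ANOVA with Fisher PLSD.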

[26] = test system: Pancreatic islet cell carcinoma; test: Antitumor activity against pancreatic islet cell carcinoma in RIP-Tag2 mouse assessed as reduction in VEGF-A expression at 20 mg/kg, ip qd measured after 7 days by immunoprecipitation based densitometric analysis; format: functional, organism-based; conditions: time 7.0 day; in short: as §10
[27] = test system: Pancreatic islet cell carcinoma; test: as §9, with “tumor vessels” for “tumor cell”; format: functional; parameters: scale not given: the % may be the effect or the level left; conditions: time 7 day; in short: as §8
[28] = biological target: Eukaryotic translation initiation factor 4E-binding protein 1 (Homo sapiens) (UniProt Q13541); test: Inhibition of 4E-BP1 phosphorylation at Ser 37/46 residues in serum deprived/insulin stimulated human OVCAR-3 cells harboring PTEN and wild type PI3K at 0.001 to 10 uM preincubated for 2 hrs followed by insulin stimulation and measured immediately by Western blot analysis; format: cell-based; conditions: dose 0.001-10 µM
[29] = biological target: Proline-rich AKT1 substrate 1 (Homo sapiens) (UniProt Q96B36); test: Inhibition of PRAS40 phosphorylation at Ser 246 residue in serum deprived/insulin stimulated human OVCAR-3 cells harboring PTEN and wild type PI3K at 0.001 to 10 uM preincubated for 2 hrs followed by insulin stimulation and measured immediately by Western blot analysis; format: cell-based; conditions: dose 0.001-10 µM
OVCAR-3 [30] = test: as §7, with “S6K” for “S6K phosphorylation”, “PI3K assessed as inhibition of s6 substrate phosphorylation at […] residue” for “PI3K”; format: cell-based; conditions: dose 0.001-10 µM

Sequence of Eukaryotic translation initiation factor 4E-binding protein 1 (Homo sapiens) (Q13541 whole entry): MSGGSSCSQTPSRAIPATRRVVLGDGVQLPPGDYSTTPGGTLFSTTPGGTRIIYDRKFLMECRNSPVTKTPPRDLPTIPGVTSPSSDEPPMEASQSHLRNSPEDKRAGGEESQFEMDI
Sequence of Vascular endothelial growth factor receptor 2 (P35968 whole entry): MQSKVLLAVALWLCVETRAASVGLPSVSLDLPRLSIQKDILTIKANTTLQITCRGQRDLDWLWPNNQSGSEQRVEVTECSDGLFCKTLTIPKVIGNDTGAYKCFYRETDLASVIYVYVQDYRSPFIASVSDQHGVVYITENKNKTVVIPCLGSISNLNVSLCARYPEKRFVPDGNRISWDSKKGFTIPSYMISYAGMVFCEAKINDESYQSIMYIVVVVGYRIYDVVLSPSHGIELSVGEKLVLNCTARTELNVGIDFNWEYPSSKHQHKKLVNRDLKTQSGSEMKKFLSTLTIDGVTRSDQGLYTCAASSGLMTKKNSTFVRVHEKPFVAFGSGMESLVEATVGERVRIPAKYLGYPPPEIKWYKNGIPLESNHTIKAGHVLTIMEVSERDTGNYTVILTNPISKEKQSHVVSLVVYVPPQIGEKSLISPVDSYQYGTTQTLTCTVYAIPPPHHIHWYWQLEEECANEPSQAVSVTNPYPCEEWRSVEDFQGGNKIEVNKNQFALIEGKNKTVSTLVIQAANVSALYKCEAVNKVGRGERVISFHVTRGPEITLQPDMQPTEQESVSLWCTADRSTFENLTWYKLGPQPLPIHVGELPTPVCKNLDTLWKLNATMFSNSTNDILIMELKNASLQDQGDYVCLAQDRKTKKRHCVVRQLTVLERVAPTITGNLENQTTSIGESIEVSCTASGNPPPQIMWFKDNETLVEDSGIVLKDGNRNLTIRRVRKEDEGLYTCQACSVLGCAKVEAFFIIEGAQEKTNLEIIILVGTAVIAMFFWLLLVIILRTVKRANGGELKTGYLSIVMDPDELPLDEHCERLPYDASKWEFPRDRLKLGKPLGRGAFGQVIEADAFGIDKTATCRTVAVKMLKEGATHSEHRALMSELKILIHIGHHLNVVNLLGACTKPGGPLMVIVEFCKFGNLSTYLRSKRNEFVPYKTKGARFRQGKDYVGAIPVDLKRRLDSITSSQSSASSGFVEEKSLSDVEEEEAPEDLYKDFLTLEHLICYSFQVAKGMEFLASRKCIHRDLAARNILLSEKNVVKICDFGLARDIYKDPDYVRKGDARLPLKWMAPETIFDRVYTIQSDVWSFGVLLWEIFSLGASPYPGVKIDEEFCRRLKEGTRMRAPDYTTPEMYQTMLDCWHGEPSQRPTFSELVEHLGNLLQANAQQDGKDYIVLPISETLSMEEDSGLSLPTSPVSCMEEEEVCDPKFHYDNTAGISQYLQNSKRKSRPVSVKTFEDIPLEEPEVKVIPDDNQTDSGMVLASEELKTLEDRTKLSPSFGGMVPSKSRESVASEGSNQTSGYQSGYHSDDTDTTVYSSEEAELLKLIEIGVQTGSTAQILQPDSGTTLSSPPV
Sequence of RAC-alpha serine/threonine-protein kinase (Homo sapiens) (P31749 whole entry): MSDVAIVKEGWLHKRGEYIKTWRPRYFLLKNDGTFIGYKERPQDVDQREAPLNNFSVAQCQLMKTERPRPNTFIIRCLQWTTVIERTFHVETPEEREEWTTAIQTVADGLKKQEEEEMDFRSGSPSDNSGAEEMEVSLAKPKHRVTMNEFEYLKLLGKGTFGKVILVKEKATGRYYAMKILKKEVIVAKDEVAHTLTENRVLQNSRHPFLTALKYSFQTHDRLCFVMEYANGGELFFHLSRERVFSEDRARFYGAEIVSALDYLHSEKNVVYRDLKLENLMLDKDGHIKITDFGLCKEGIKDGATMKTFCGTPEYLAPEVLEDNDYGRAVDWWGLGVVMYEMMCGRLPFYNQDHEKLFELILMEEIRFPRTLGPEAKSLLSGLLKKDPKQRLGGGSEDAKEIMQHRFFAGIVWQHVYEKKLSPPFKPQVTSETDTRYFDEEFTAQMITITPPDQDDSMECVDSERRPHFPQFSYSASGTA

O=C(Nc1ccc(OC(F)(F)F)cc1)c1sccc1NCc1ccnc2ccccc12 [OSI-930]
Activity [1]: 61% | Activity [2]: 700% | Activity [3]: Active | Activity [4]: 72% | Activity [5]: 28% | Activity [6]: 61% | IC50 [7]: 9 nM | Activity [8]: Active | Activity [9]: inactive

CO[C@H]1C[C@@H]2CC[C@@H](C)[C@@](O)(O2)C(=O)C(=O)N2CCCC[C@H]2C(=O)O[C@H]([C@H](C)C[C@@H]2CC[C@@H](O)[C@H](OC)C2)CC(=O)[C@H](C)/C=C(\C)[C@@H](O)[C@@H](OC)C(=O)[C@H](C)C[C@H](C)/C=C/C=C/C=C/1C [SIROLIMUS]
inhibition (Mus musculus [10]): Active | inhibition (Mus musculus [11]): Active | inhibition (OVCAR-3 [12]): Active | inhibition (Mus musculus [13]): inactive | Activity [14]: 21% | Activity [15]: 48% | Activity [16]: 34% | inhibition [17]: inactive | Activity [18]: 21% | Activity [19]: inactive | inhibition (Mus musculus [20]): inactive | Activity [21]: 15% | Activity [22]: inactive | Activity [23]: inactive | inhibition (Mus musculus [24]): Active | Activity [25]: inactive | Activity [26]: inactive | Activity [27]: 20% | inhibition [28]: inactive | inhibition [29]: inactive | inhibition (OVCAR-3 [30]): Active
